{"data": "Published values gathered from unrelated publications", "CSF1R autoinhibited": "Macrophage colony-stimulating factor 1 receptor, autoinhibited (CSF1R, Homo sapiens, UniProt P07333)", "CSF1R": "Macrophage colony-stimulating factor 1 receptor (CSF1R, Homo sapiens, UniProt P07333)"}
{"SMILES": "C[C@@H](c1ccc(-n2cnc3c(N)ncnc32)cc1)N1CCc2nn(C)c(Cc3ccccc3)c2C1=O", "target": "CSF1R autoinhibited", "assay": "binding, competition with immobilised ligand", "setting": "0.1 µM", "remaining binding [%]": 81}
{"SMILES": "O=C(NCCCN1CCOCC1)c1ccc(Nc2nccc(-c3cc4ccccc4s3)n2)cc1", "target": "CSF1R autoinhibited", "assay": "binding, competition with immobilised ligand", "setting": "1 µM", "remaining binding [%]": 83}
{"SMILES": "CN(C)c1ncc(F)c(-c2cnn3ncccc23)n1", "target": "CSF1R", "assay": "binding", "setting": "1 µM", "remaining binding [%]": 91}
{"SMILES": "CCCOc1ccc([C@H]2[C@H](C(=O)O)[C@@H](c3ccc4c(c3)OCO4)CN2CC(=O)Nc2c(CC)cccc2CC)cc1", "target": "CSF1R autoinhibited", "assay": "cell-free assay, competition with immobilised ligand", "setting": "1 µM", "remaining binding [%]": 61}
{"SMILES": "O=C(NCCCN1CCOCC1)c1ccc(Nc2ncc(Cl)c(-c3ccc(Cl)s3)n2)cc1", "target": "CSF1R autoinhibited", "assay": "binding, competition with immobilised ligand", "setting": "1 µM", "remaining binding [%]": 42}
{"SMILES": "O=c1nc(-c2ccccn2)sc2ccccc12", "target": "CSF1R", "assay": "cell-free assay, competition with immobilised ligand", "setting": "1 µM", "remaining binding [%]": 85}
{"SMILES": "COc1ncc2cc3ccccc3nc2c1C#N", "target": "CSF1R", "assay": "cell-free assay, competition with immobilised ligand", "setting": "5 µM", "remaining binding [%]": 96}
{"SMILES": "COc1cnc(Nc2cccc(S(N)(=O)=O)c2)nc1N1CCN(c2ccccc2)C(=O)C1", "target": "CSF1R autoinhibited", "assay": "binding, competition with immobilised ligand", "setting": "1 µM", "remaining binding [%]": 87}
{"SMILES": "O=C(O)[C@H]1[C@H](Cn2nnc3ccccc3c2=O)CC[C@@H]1C(=O)c1ccc(OCCC2CCOCC2)cc1", "target": "CSF1R autoinhibited", "assay": "cell-free assay, competition with immobilised ligand", "setting": "1 µM", "remaining binding [%]": 100}
{"SMILES": "c1cncc(-c2cccc(Nc3nccc(NC4CCCCC4)n3)c2)c1", "target": "CSF1R autoinhibited", "assay": "binding, competition with immobilised ligand", "setting": "10 µM", "remaining binding [%]": 0}
{"SMILES": "C[C@@H]1CN(c2cc(-c3nn(C)c4ccc(OC5(C)CC5)cc34)ncn2)C[C@H](C)O1", "target": "CSF1R autoinhibited", "assay": "cell-free assay, competition with immobilised ligand", "setting": "1 µM", "remaining binding [%]": 55}
{"SMILES": "CC1CCCN1c1nccc(-c2cnn3ncccc23)n1 (stereo not shown)", "target": "CSF1R", "assay": "binding", "setting": "1 µM", "remaining binding [%]": 100}
{"SMILES": "Nc1ncc2c(n1)-c1c([nH]c3ccc(C#CC4CC4)cc13)CCCC2", "target": "CSF1R", "assay": "binding, competition with immobilised ligand", "setting": "1 µM", "remaining binding [%]": 98}
{"SMILES": "N[C@@H]1CCN(c2nccc(-c3cnn4ncccc34)n2)C1", "target": "CSF1R", "assay": "binding", "setting": "1 µM", "remaining binding [%]": 100}
{"SMILES": "CN([C@@H]1CCc2c(CC(=O)O)c3cc(S(C)(=O)=O)ccc3n2C1)S(=O)(=O)c1ccc(F)cc1", "target": "CSF1R autoinhibited", "assay": "cell-free assay, competition with immobilised ligand", "setting": "1 µM", "remaining binding [%]": 93}
{"SMILES": "C[C@H]1CCN(c2nccc(-c3cnn4ncccc34)n2)C1", "target": "CSF1R", "assay": "binding", "setting": "1 µM", "remaining binding [%]": 100}
{"SMILES": "O=C(c1ccc(Nc2ncc(Cl)c(-c3cc4ccccc4s3)n2)cc1)N1CCC(N2CCCC2)CC1", "target": "CSF1R autoinhibited", "assay": "binding, competition with immobilised ligand", "setting": "1 µM", "remaining binding [%]": 56}
{"SMILES": "CN(C)c1nccc(-c2cnn3ncccc23)n1", "target": "CSF1R", "assay": "binding", "setting": "1 µM", "remaining binding [%]": 100}
{"SMILES": "COc1cccc(CNC(=O)c2nc3scc(COCc4ccc(C(=O)O)cc4)c3c(=O)[nH]2)c1", "target": "CSF1R autoinhibited", "assay": "cell-free assay, competition with immobilised ligand", "setting": "1 µM", "remaining binding [%]": 100}
